# Read-outs that look alike come from different tables or passages of the source.
# Columns and labels:
# [1] = test system: MCF-7 (human breast adenocarcinoma) cells; assay: Antiproliferative activity, LDH release assay, MCF-7; type: cell-based; conditions: MCF7, 48 h, read-out: IC50 (μM) ± SD MCF-7
# Method in brief: (§1)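 Cells were kept in RPMI-1640 with 10% heat-inactivated FBS and penicillin/streptomycin at 37 °C in 5% CO2. They were seeded at 1 × 10^4 per well, grown 18 h, then exposed to graded concentrations for 48 h, with doxorubicin as positive control. LDH was read in supernatant and in Triton X-100 lysate by kinetic A340 over 1 min, using pH 7.5 phosphate with 4.6 mM pyruvate and 0.4 mg mL−1 NADH. % release = released/total. Three experiments in triplicate; IC50 by probit analysis.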
# [2] = test system: HCT-116 (human colorectal carcinoma) cells; assay: Antiproliferative activity, LDH release assay, HCT-116; type: cell-based; conditions: HCT-116, 48 h, read-out: IC50 (μM) ± SD HCT-116
# Method in brief: as §1
# [3] = test system: BJ-1 normal human skin fibroblast cells; assay: Cytotoxicity on normal cells, LDH release assay, BJ-1; type: cell-based; conditions: for IC50: Homo sapiens, Skin fibroblast, 48 h, read-out: IC50 (μM) ± SD BJ-1; for toxic activity on healthy cells BJ-1: BJ-1 normal cells, LDH assay
# Method in brief: as §1
# [4] = molecular target: epidermal growth factor receptor (EGFR) (Homo sapiens, UniProt P00533); assay: EGFR kinase inhibition assay; type: biochemical
# [5] = molecular target: histone deacetylase 1 (HDAC1) (Homo sapiens, UniProt Q13547); assay: Fluorogenic HDAC1 inhibition assay; type: biochemical
# [6] = molecular target: ERK1 (extracellular signal-regulated kinase 1) (Homo sapiens, UniProt P27361); assay: ERK1 kinase assay; type: biochemical
# MCF-7 cells [7] = assay: Cell-cycle analysis by flow cytometry; type: cell-based, human; conditions: MCF-7, 48 h; control 10.98%
# MCF-7 cells [8] = assay: Apoptosis assay, Annexin V-FITC/PI flow cytometry; type: cell-based, human; conditions: MCF-7, 48 h
# [9] = test system: Ehrlich ascites carcinoma (EAC) cells; assay: Ehrlich ascites carcinoma; type: in vivo, female BALB/c mice; conditions: EAC-bearing mice; for total volume of collected ascitic fluid: i.p. 2 mg kg^−1 twice weekly × 2 weeks; for Avg. volume of ascitic fluid (mL) [packed cell volume] / Viable cell count (×10^6 cells per mL) / Cell-growth inhibition (%): i.p. 2 mg kg^−1 × 2 weeks; for Avg. volume of ascitic fluid (mL) [packed cell volume]: EAC control 10.5; for Viable cell count (×10^6 cells per mL): trypan blue, EAC control 33; for Cell-growth inhibition (%): vs EAC control viable cell count
# Method in brief: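 Female BALB/c mice (25 ± 3 g) received 1 × 10^6 EAC cells i.p. in 100 μL PBS (>95% trypan-blue viability). On day 3, mice were grouped (n = 8). Dosing was i.p.: test compound 2 mg kg−1 twice weekly × 2 weeks, DMSO vehicle, or doxorubicin 2 mg kg−1 once weekly. Endpoint: ascitic volume measured, fluid spun 1200×g for 10 min, viable cells counted by 0.4% trypan blue on a hemocytometer. Growth inhibition = (control − treated)/control × 100.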
# [10] = test system: Ehrlich solid carcinoma (ESC); assay: Ehrlich solid carcinoma; type: in vivo, male BALB-c mice; conditions: intratumoral 2 mg kg^−1, two doses weekly for two weeks
# Sequence of histone deacetylase 1 (HDAC1) (Q13547 whole entry): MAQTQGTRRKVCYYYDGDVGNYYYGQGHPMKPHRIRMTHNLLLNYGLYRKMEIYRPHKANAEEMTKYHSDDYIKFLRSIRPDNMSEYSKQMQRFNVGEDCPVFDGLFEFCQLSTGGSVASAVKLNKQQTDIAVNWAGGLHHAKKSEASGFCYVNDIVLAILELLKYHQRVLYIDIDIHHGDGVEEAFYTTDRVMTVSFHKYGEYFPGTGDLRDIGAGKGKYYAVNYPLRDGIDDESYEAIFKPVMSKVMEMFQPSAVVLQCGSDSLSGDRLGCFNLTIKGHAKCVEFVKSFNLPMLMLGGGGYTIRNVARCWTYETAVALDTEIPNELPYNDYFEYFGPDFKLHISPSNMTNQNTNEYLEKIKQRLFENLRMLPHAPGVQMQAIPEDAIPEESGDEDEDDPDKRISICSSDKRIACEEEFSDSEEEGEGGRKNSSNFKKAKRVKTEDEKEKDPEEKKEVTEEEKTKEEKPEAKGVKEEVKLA
# Sequence of epidermal growth factor receptor (EGFR) (P00533 25-1210): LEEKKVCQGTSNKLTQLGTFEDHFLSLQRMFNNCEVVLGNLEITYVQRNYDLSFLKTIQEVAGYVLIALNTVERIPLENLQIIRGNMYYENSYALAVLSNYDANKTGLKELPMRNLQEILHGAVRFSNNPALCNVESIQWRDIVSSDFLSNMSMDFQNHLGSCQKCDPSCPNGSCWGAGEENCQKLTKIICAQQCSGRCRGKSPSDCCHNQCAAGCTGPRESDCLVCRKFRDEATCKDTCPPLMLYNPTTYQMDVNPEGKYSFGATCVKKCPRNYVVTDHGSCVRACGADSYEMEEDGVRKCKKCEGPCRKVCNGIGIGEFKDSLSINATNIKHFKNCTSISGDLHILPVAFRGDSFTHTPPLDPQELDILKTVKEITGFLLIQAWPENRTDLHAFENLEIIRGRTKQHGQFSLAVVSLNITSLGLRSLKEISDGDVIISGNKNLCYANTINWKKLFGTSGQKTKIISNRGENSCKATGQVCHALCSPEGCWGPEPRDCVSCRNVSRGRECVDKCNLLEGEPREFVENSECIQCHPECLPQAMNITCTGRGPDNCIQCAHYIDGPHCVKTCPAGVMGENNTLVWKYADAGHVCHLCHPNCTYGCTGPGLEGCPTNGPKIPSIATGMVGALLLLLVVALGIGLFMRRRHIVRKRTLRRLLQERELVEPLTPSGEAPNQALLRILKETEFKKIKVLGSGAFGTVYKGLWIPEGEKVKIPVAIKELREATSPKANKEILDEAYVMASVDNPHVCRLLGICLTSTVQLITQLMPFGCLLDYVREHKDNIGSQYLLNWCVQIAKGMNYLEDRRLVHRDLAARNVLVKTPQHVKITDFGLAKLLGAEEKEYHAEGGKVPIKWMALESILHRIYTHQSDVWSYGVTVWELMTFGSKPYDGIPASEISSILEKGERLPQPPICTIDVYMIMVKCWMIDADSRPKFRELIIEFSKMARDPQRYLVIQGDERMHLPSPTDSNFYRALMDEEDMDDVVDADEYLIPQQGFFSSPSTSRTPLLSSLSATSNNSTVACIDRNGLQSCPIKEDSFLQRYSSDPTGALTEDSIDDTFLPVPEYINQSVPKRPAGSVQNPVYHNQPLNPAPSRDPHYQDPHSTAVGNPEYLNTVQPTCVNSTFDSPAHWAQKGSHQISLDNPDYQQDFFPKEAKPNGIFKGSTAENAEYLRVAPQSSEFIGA
# Sequence of ERK1 (extracellular signal-regulated kinase 1) (P27361 whole entry): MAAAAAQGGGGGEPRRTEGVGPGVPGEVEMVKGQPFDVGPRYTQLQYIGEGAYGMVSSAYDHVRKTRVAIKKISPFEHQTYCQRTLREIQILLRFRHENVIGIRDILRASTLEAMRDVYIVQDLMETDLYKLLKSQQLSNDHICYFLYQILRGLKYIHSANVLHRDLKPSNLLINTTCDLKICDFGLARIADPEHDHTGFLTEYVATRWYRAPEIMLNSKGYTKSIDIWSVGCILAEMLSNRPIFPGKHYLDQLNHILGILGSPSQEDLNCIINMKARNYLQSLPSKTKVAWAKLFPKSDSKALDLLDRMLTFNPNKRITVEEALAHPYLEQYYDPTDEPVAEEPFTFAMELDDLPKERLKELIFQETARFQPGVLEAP
IC50 [1],IC50 [2],SMILES,IC50 [3],further results
3.1 ± 0.1 µM,3.2 ± 0.1 µM,"COc1ccc(N=Nc2sc(=NN=C(C)c3c(O)c4ccccc4oc3=O)[nH]c2C)cc1 [3a, 4-Hydroxy-3-(-1-((-5-(-(4-methoxyphenyl)diazenyl)-4-methylthiazol-2(3H)-ylidene) hydrazono)ethyl)-2H-chromen-2-one]",24.8 ± 2.1 µM,
5 ± 0.2 µM,2.6 ± 0.1 µM,"COc1ccc(N=Nc2sc(=NN=C(C)c3c(O)c4ccccc4oc3=O)n(C)c2C)cc1 [3b, 4-Hydroxy-3-(-1-((-5-(-(4-methoxyphenyl)diazenyl)-3,4-dimethylthiazol-2(3H)-ylidene) hydrazono)ethyl)-2H-chromen-2-one]",27 ± 2.2 µM,
2.6 ± 0.1 µM,3.1 ± 0.1 µM,"CCn1c(C)c(N=Nc2ccc(OC)cc2)sc1=NN=C(C)c1c(O)c2ccccc2oc1=O [3c, 3-(1-((-3-Ethyl-5-(-(4-methoxyphenyl)diazenyl)-4-methylthiazol-2(3H)-ylidene) hydrazono)ethyl)-4-hydroxy-2H-chromen-2-one]",27 ± 2.1 µM,
5.1 ± 0.2 µM,2.8 ± 0.1 µM,"CC(=NN=c1[nH]c(C)c(N=Nc2ccc([N+](=O)[O-])cc2[N+](=O)[O-])s1)c1c(O)c2ccccc2oc1=O [3d, 3-(-1-((-5-(-(2,4-Dinitrophenyl)diazenyl)-4-methylthiazol-2(3H)-ylidene)hydrazono)ethyl)-4-hydroxy-2H-chromen-2-one]",26.7 ± 2.3 µM,
2.6 ± 0.1 µM,2.9 ± 0.2 µM,"CCn1c(C)c(N=Nc2ccc([N+](=O)[O-])cc2[N+](=O)[O-])sc1=NN=C(C)c1c(O)c2ccccc2oc1=O [3f, 3-(-1-((-5-(-(2,4-Dinitrophenyl)diazenyl)-3-ethyl-4-methylthiazol-2(3H)-ylidene)hydrazono)ethyl)-4-hydroxy-2H-chromen-2-one]",25.6 ± 2.5 µM,
2.9 ± 0.2 µM,2.8 ± 0.2 µM,"CC(=NN=c1[nH]c(C)c(N=Nc2ccc(F)cc2)s1)c1c(O)c2ccccc2oc1=O [3g, 3-(-1-((-5-(-(4-Fluorophenyl)diazenyl)-4-methylthiazol-2(3H)-ylidene)hydrazono)ethyl)-4-hydroxy-2H-chromen-2-one]",30.6 ± 3.3 µM,
2.8 ± 0.2 µM,3 ± 0.2 µM,"CC(=NN=c1sc(N=Nc2ccc(F)cc2)c(C)n1C)c1c(O)c2ccccc2oc1=O [3h, 3-(-1-((-5-(-(4-Fluorophenyl)diazenyl)-3,4-dimethylthiazol-2(3H)-ylidene)hydrazono)ethyl)-4-hydroxy-2H-chromen-2-one]",27.5 ± 2.5 µM,
3 ± 0.1 µM,3.1 ± 0.2 µM,"CCn1c(C)c(N=Nc2ccc(F)cc2)sc1=NN=C(C)c1c(O)c2ccccc2oc1=O [3i, 3-(-1-((-3-Ethyl-5-(-(4-fluorophenyl)diazenyl)-4-methylthiazol-2(3H)-ylidene)hydrazono)ethyl)-4-hydroxy-2H-chromen-2-one]",34.3 ± 2.5 µM,
3.1 ± 0.2 µM,12.7 ± 1.2 µM,"CC(=NN=c1[nH]c(C)c(N=Nc2ccc(Cl)cc2)s1)c1c(O)c2ccccc2oc1=O [3j, 3-(-1-((-5-(-(4-Chlorophenyl)diazenyl)-4-methylthiazol-2(3H)-ylidene)hydrazono)ethyl)-4-hydroxy-2H-chromen-2-one]",27 ± 2.3 µM,
5.4 ± 0.3 µM,11.6 ± 1.1 µM,"CC(=NN=c1sc(N=Nc2ccc(Cl)cc2)c(C)n1C)c1c(O)c2ccccc2oc1=O [3k, 3-(-1-((-5-(-(4-Chlorophenyl)diazenyl)-3,4-dimethylthiazol-2(3H)-ylidene)hydrazono)ethyl)-4-hydroxy-2H-chromen-2-one]",25.8 ± 2.1 µM,
4.8 ± 0.3 µM,2.8 ± 0.1 µM,"CCn1c(C)c(N=Nc2ccc(Cl)cc2)sc1=NN=C(C)c1c(O)c2ccccc2oc1=O [3l, 3-(-1-((-5-(-(4-Chlorophenyl)diazenyl)-3-ethyl-4-methylthiazol-2(3H)-ylidene)hydrazono)ethyl)-4-hydroxy-2H-chromen-2-one]",26.2 ± 2.4 µM,
12.7 ± 1.1 µM,33.8 ± 3.1 µM,"CC(=NN=c1[nH]c(C)c(N=Nc2ccc(Br)cc2)s1)c1c(O)c2ccccc2oc1=O [3m, 3-(-1-((-5-(-(4-Bromophenyl)diazenyl)-4-methylthiazol-2(3H)-ylidene)hydrazono)ethyl)-4-hydroxy-2H-chromen-2-one]",> 500 µM,toxic activity on healthy cells BJ-1 [3]: non-significant toxic activities; IC50 [4]: 0.08 ± 0.003 µM; IC50 [5]: 1.01 ± 0.034 µM; IC50 [6]: 0.339 ± 0.013 µM; cells in the G2/M phase (MCF-7 cells [7]): 29.71%; late apoptosis (MCF-7 cells [8]; control 0.14%): 5.57%; early apoptosis (MCF-7 cells [8]; control 0.61%): 14.67%; necrosis (MCF-7 cells [8]; control 2.16%): 3.51%; total volume of collected ascitic fluid [9]: significant reduction; Avg. volume of ascitic fluid (mL) [packed cell volume] [9]: 6 mL; Viable cell count (×10^6 cells per mL) [9]: 13 ×10^6 cells per mL; Cell-growth inhibition (%) [9]: 60.61%; tumor volume of Ehrlich solid carcinoma [10]: reduced to a level comparable to that of the doxorubicin group
12.3 ± 1.2 µM,31.8 ± 3.3 µM,"CC(=NN=c1sc(N=Nc2ccc(Br)cc2)c(C)n1C)c1c(O)c2ccccc2oc1=O [3n, 3-(-1-((-5-(-(4-Bromophenyl)diazenyl)-3,4-dimethylthiazol-2(3H)-ylidene)hydrazono)ethyl)-4-hydroxy-2H-chromen-2-one]",> 500 µM,toxic activity on healthy cells BJ-1 [3]: non-significant toxic activities; IC50 [4]: 0.35 ± 0.011 µM; IC50 [5]: 3.88 ± 0.131 µM; total volume of collected ascitic fluid [9]: significant reduction; Avg. volume of ascitic fluid (mL) [packed cell volume] [9]: 8 mL; Viable cell count (×10^6 cells per mL) [9]: 22 ×10^6 cells per mL; Cell-growth inhibition (%) [9]: 33.33%; tumor volume of Ehrlich solid carcinoma [10]: more significant in the group administered with compound 3m than in the group administered with compound 3n
22.9 ± 2.3 µM,29.8 ± 2.5 µM,"CCn1c(C)c(N=Nc2ccc(Br)cc2)sc1=NN=C(C)c1c(O)c2ccccc2oc1=O [3o, 3-(-1-((-5-(-(4-Bromophenyl)diazenyl)-3-ethyl-4-methylthiazol-2(3H)-ylidene)hydrazono)ethyl)-4-hydroxy-2H-chromen-2-one]",> 500 µM,toxic activity on healthy cells BJ-1 [3]: non-significant toxic activities
5.6 ± 0.3 µM,6.5 ± 0.5 µM,"COc1cccc2c1C(=O)c1c(O)c3c(c(O)c1C2=O)C[C@@](O)(C(=O)CO)C[C@@H]3O[C@H]1C[C@H](N)[C@H](O)[C@H](C)O1 [Doxorubicin, reference compound]",32.1 ± 3.1 µM,Avg. volume of ascitic fluid (mL) [packed cell volume] [9]: 4 mL; Viable cell count (×10^6 cells per mL) [9]: 9 ×10^6 cells per mL; Cell-growth inhibition (%) [9]: 72.72%
,,"Cc1cc(Nc2ncc3c(n2)N(C)C(=O)N(c2cc(NC(=O)c4cccc(C(F)(F)F)c4)ccc2C)C3)n(C)n1 [pluripotin, reference compound]",,IC50 ([6]; read-out: ERK inhibition IC50): 0.171 ± 0.006 µM

# Reference: publication PMC12423761 (RSC Advances, 2025)
